Source: ChEMBL document CHEMBL1132197, “Stereospecific synthesis, structure-activity relationship, and oral bioavailability of tetrahydropyrimidin-2-one HIV protease inhibitors” (J Med Chem, 1999)
pKi: −log10 of the molar value.

Columns and labels:
MT2 = test: Antiviral activity by measuring its effect on the accumulation of viral RNA transcripts on infection of MT-2 cells with HIV-1 RF.; assay type: functional; conditions: Homo sapiens
How it was run: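 Viral RNA transcript accumulation read 3 days after HIV-1 RF infection of MT-2 cells. IC90 is the concentration cutting viral RNA by 90% versus an untreated infected culture. TC50 came from MTT dye reduction in uninfected MT-2 cultures grown 3 days with compound.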

[1] = biological target: Human immunodeficiency virus type 1 protease (Human immunodeficiency virus 1, UniProt Q72874); test: Inhibition constant of HIV protease inhibitors
How it was run: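 HIV protease (HIVPR) inhibition constant was determined by monitoring cleavage of a fluorescent peptide substrate, with products separated and quantified by HPLC.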

[2] = The maximum plasma concentration (Cmax) is the observed peak plasma concentration after an oral dose on rat.; assay type: ADME, organism-based; design: route oral
How it was run: (§1)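 Rats dosed orally in groups at 10 mg/kg, in a formulation of propylene glycol, poly(ethylene glycol) 400 and water. Cmax is the observed peak plasma concentration after the oral dose.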

[3] = The maximum plasma concentration (Cmax) is the observed peak plasma concentration after an oral dose on rat; assay type: ADME, organism-based; design: route oral; how it was run: as §1
[4] = The maximum plasma concentration (Cmax) is the observed peak plasma concentration after an oral dose on dog.; assay type: ADME, organism-based, Canis lupus familiaris; design: route oral

O=C1N(Cc2cccc(O)c2)[C@H]([C@@H](F)Cc2ccccc2)[C@@H](O)[C@@H](Cc2ccccc2)N1Cc1cccc(O)c1
IC90 (MT2): 2100 nM
pKi [1]: 7.92
Cmax [2]: 0.25 µM

CC(=O)c1cccc(CN2C(=O)N(Cc3cccc(C(C)=O)c3)[C@H](Cc3ccccc3)[C@H](O)[C@H]2CCc2ccccc2)c1
Cmax [3]: 0.18 µM
IC90 (MT2): 49 nM
pKi [1]: 9.04

O=C1N(Cc2cccc(-c3cc[nH]n3)c2)[C@H](CCc2ccccc2)[C@@H](O)[C@@H](Cc2ccccc2)N1Cc1cccc(-c2cc[nH]n2)c1
Cmax [3]: 0.16 µM
IC90 (MT2): 22 nM
pKi [1]: 10.00

O=C1N(Cc2ccc3[nH]ncc3c2)[C@H](CCc2ccccc2)[C@@H](O)[C@@H](Cc2ccccc2)N1Cc1ccc2[nH]ncc2c1
Cmax [4]: 0.25 µM
pKi [1]: 10.70

Nc1cccc(CN2C(=O)N(Cc3cccc(N)c3)[C@H](Cc3ccccc3)[C@H](O)[C@H]2CCc2ccccc2)c1
Cmax [3]: 1 µM
IC90 (MT2): 365 nM

O=C1N(Cc2cccc(CO)c2)[C@H](CCc2ccccc2)[C@@H](O)[C@@H](Cc2ccccc2)N1Cc1cccc(CO)c1
Cmax [3]: 0.24 µM
IC90 (MT2): 109 nM
